This note sets out measurements from ChEMBL document CHEMBL4138212, “Novel triazine dimers with potent antitrypanosomal activity” (Eur J Med Chem, 2018).

Test [1] can be described thus: Cytotoxicity against human MRC5 SV2 cells assessed as decrease in cell viability after 72 hrs by resazurin dye-based fluorometric method. To be noted: MRC-5 SV2, 72 h.
Test [2] relates to Trypanosoma brucei brucei. Briefly: Antitrypanosomal activity against suramin-sensitive Trypanosoma brucei brucei Squib 427 infected in Swiss mouse assessed as reduction in parasitemia at 10 mg/kg administered first dose orally 1/2 hrs prior to infection followed by dosed intraperitoneally as qd for 5 days measured on day 4 of compound dosing by Giemsa staining-based microscopic method relative to control. The format is functional. On the set-up: scale not given: the % may be the effect or the level left. Summed up:
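Female Swiss mice, 6 per group, were infected IP with about 1×10⁴ trypanosomes on day 0. The first dose was given orally ½ h before infection, then IP for 5 days, in DMSO, DMSO/PEG200 (1/50) or PBS for suramin. On day 4, tail-vein blood smears were Giemsa-stained and counted microscopically. Activity = 100 − (mean parasitemia treated/mean vehicle-infected control)×100.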

The subject of test [3] is Trypanosoma brucei brucei. Briefly: Antitrypanosomal activity against suramin-sensitive Trypanosoma brucei brucei Squib 427 infected in Swiss mouse assessed as increase in mouse survival at 10 mg/kg administered first dose orally 1/2 hrs prior to infection followed by dosed intraperitoneally as qd for 5 days measured on day 14 post infection. The test is classed as functional, organism-based. The essentials:
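Female Swiss mice, 6 per group, were infected IP with about 1×10⁴ trypanosomes in 0.25 ml PBS-diluted donor blood on day 0. The first dose was given orally ½ h before infection, then IP for 5 days. Vehicles were 100% DMSO or DMSO/PEG200 (1/50); suramin was formulated in PBS. Mortality was monitored daily, ill animals were euthanized, and survivors were counted on day 14 post-infection.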

Test [4] deals with Trypanosoma brucei rhodesiense. Briefly: Antitrypanosomal activity against Trypanosoma brucei rhodesiense STIB-900 after 72 hrs by resazurin dye-based fluorometric method. The test is classed as functional, organism-based. To be noted: STIB-900, 72 h. The essentials:
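Parasites in HMI-9 with 10% heat-inactivated FBS at 2×10⁴/mL were exposed to five 4-fold dilutions from 64 µg/mL for 72 h at 37 °C in 5% CO₂. IC₅₀ comes from % growth reduction versus controls, as the mean of at least two independent determinations.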

For test [5], the system named is Trypanosoma brucei brucei. Briefly: Antitrypanosomal activity against suramin-sensitive Trypanosoma brucei brucei Squib 427 after 72 hrs by resazurin dye-based fluorometric method. The conditions noted are these: Squib 427, 72 h. The format is functional, organism-based. The essentials:
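Bloodstream parasites in HMI-9 with 10% heat-inactivated FBS at 7×10⁴/mL were exposed to five 4-fold dilutions from 64 µg/mL for 72 h at 37 °C in 5% CO₂. IC₅₀ comes from % growth reduction versus controls, as the mean of at least two independent determinations.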
In general terms: Resazurin is reduced to fluorescent resorufin, in cell work by metabolically active cells.

The subject of test [6] is Leishmania infantum. Briefly: Antileishmanial activity against amastigote stage of Leishmania infantum MHOM/MA(BE)/67 infected in mouse primary peritoneal macrophages assessed as decrease in parasite burden after 120 hrs by Giemsa staining-based microscopic method. The test is classed as functional, organism-based. The conditions noted are these: MHOM/MA(BE)/67, 120 h.

Test [7] deals with Trypanosoma cruzi. Briefly: Antitrypanosomal activity against beta-galactosidase expressing nifurtimox-sensitive Trypanosoma cruzi Tulahuen CL2 infected in human MRC5 SV2 cells assessed as decrease in parasite burden after 168 hrs by spectrophotometric method. The format is functional, organism-based. The conditions noted are these: Tulahuen CL2, MRC-5 SV2, 168 h.
Test [8] has as its system Plasmodium falciparum. Briefly: Antiplasmodial activity against chloroquine-resistant Plasmodium falciparum K1 infected in human O-positive erythrocytes assessed as decrease in parasitaemia after 72 hrs by NBT dye-based spectrophotometric method. The test is classed as functional, organism-based. The conditions noted are these: K1, 72 h.

Calls of active or inactive are those of the source. No cut-off for these calls is given here.

As for `Cc1ccc(C(=O)Nc2ccc(S(=O)(=O)O)c3cc(S(=O)(=O)O)cc(S(=O)(=O)O)c23)cc1NC(=O)c1cccc(NC(=O)Nc2cccc(C(=O)Nc3cc(C(=O)Nc4ccc(S(=O)(=O)O)c5cc(S(=O)(=O)O)cc(S(=O)(=O)O)c45)ccc3C)c2)c1` [SURAMIN], the concentration for half-maximal inhibition (IC50) (in general, the concentration that gives 50% inhibition) in test [1] is greater than 64 µM. Moreover, in test [2], the Activity amounted to 100%. The outcome in test [3] was Active.

For `Cc1cc(C)c(Nc2nc(Nc3ccc(C#N)cc3)nc(Nc3ccc(Nc4nc(Nc5ccc(C#N)cc5)nc(Nc5c(C)cc(C)cc5C)n4)cc3)n2)c(C)c1`, the IC50 is 0.02 µM in test [4]; greater than 64 µM in test [1]; 0.53 µM in test [5]; greater than 64 µM in test [6]; greater than 64 µM in test [7]; greater than 64 µM in test [8].

Consider `CO[C@H]1O[C@@H]2O[C@@]3(C)CC[C@H]4[C@H](C)CC[C@@H]([C@H]1C)[C@@]24OO3`, for which the figures for the IC50 in test [1] and in test [8] were greater than 64 µM and 0.02 µM, respectively.

`CCCCCCCCCCCCCCCCOP(=O)([O-])OCC[N+](C)(C)C` [MILTEFOSINE]: the IC50 in test [1] was greater than 64 µM.

With `O=C(Cn1ccnc1[N+](=O)[O-])NCc1ccccc1` [BENZNIDAZOLE], the IC50 was greater than 64 µM in test [1] and 2.56 µM in test [7].

As for `Nc1nc(N)nc(Nc2ccc([As]3SCC(CO)S3)cc2)n1` (stereo not drawn) [MELARSOPROL], the IC50 in test [1] is 7.4 µM.

In the case of `CCN(CC)CCCC(C)Nc1ccnc2cc(Cl)ccc12` (stereo not drawn) [CHLOROQUINE], the IC50 in test [1] was greater than 64 µM.

Turning to `CC1CS(=O)(=O)CCN1/N=C/c1ccc([N+](=O)[O-])o1` (stereo not drawn) [NIFURTIMOX], the IC50 was greater than 64 µM in test [1] and 0.7 µM in test [7].
